# According to ChEMBL document CHEMBL4610063, “Mangiferin: A promising natural xanthone from Mangifera indica for the control of acyclovir - resistant herpes simplex virus 1 infection” (Bioorg Med Chem, 2020):
# Activity calls are given as the source filed them. The rule behind the calls is not given here.
# What was measured:
# Assay type in all cases: functional, organism-based
# Human alphaherpesvirus 1 [1] = test: Antiviral activity against ACV-sensitive Herpes simplex virus 1 KOS infected in male Balb/c mouse assessed as reduction in ulcerated lesion at 50 mg/g applied topically as cream formulation 5 times a day at 3 hrs interval for 10 days measured on day 7 post infection; conditions: strain KOS
# Outline: (§1)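 Balb/c mice (5 weeks, 22–27 g; six per group, sexes tested separately) had the right mid-flank depilated under i.p. anaesthesia and needle-scarified 24 h later. They were inoculated with 70 μL HSV-1 KOS (10^5 PFU/mL). From 4 h post-infection, O/W emulsion with 0.7% w/w mangiferin or ACV cream (50 mg/g) was applied topically 5 times daily for 10 days. Lesions were scored daily.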
# Human alphaherpesvirus 1 [2] = test: Antiviral activity against ACV-resistant Herpes simplex virus 1 AR-29 infected in male Balb/c mouse assessed as reduction in ulcerated lesion at 50 mg/g applied topically as cream formulation 5 times a day at 3 hrs interval for 10 days measured on day 5 post infection
# Outline: (§2)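 Balb/c mice, 5 weeks old, six per group. Right mid-flank depilated under i.p. anaesthesia, needle-scarified 24 h later and inoculated with 70 μL HSV-1 AR-29 (10^5 PFU/mL). Topical 0.7% w/w O/W emulsion or ACV cream (50 mg/g) starts 4 h post-infection, 5 times daily for 10 days. Lesions are scored daily.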
# Human alphaherpesvirus 1 [3] = test: Antiviral activity against ACV-resistant Herpes simplex virus 1 AR-29 infected in male Balb/c mouse assessed as reduction in zosteriform lesion at 50 mg/g applied topically as cream formulation 5 times a day at 3 hrs interval for 10 days measured on day 5 post infection; outline: as §2
# Human alphaherpesvirus 1 [4] = test: Antiviral activity against ACV-resistant Herpes simplex virus 1 AR-29 infected in female Balb/c mouse assessed as reduction in zosteriform lesion at 50 mg/g applied topically as cream formulation 5 times a day at 3 hrs interval for 10 days measured on day 7 post infection; outline: as §2
# Human alphaherpesvirus 1 [5] = test: Antiviral activity against ACV-sensitive Herpes simplex virus 1 KOS infected in male Balb/c mouse assessed as reduction in ulcerated lesion at 50 mg/g applied topically as cream formulation 5 times a day at 3 hrs interval for 10 days measured on day 2 post infection; conditions: strain KOS; outline: as §1
# Human alphaherpesvirus 1 [6] = test: Antiviral activity against ACV-sensitive Herpes simplex virus 1 KOS infected in female Balb/c mouse assessed as reduction in ulcerated lesion at 50 mg/g applied topically as cream formulation 5 times a day at 3 hrs interval for 10 days measured on day 3 to day 5 post infection; conditions: strain KOS; outline: as §1
# Human alphaherpesvirus 1 [7] = test: Antiviral activity against ACV-resistant Herpes simplex virus 1 AR-29 infected in female Balb/c mouse assessed as reduction in skin lesion at 50 mg/g applied topically as cream formulation 5 times a day at 3 hrs interval for 10 days; outline: as §2
compound,measurement,setting,value
Nc1nc2c(ncn2COCCO)c(=O)[nH]1,Activity,Human alphaherpesvirus 1 [1],Active
same,Activity,Human alphaherpesvirus 1 [2],inactive
same,Activity,Human alphaherpesvirus 1 [3],inactive
same,Activity,Human alphaherpesvirus 1 [4],Active
same,Activity,Human alphaherpesvirus 1 [5],inactive
same,Activity,Human alphaherpesvirus 1 [6],inactive
same,Activity,Human alphaherpesvirus 1 [7],inactive
